The values below come from ChEMBL document CHEMBL1154414, “In vitro and in vivo activities of T-705 against arenavirus and bunyavirus infections” (Antimicrob Agents Chemother, 2007).

Calls of active or inactive are those of the source. No cut-off for these calls is given here.

Experiment [1] relates to Punta Toro virus. Kind of experiment: Antiviral activity against 500 PFU Punta Toro virus Adames infected C57BL/6 mouse assessed as mean serum ALT levels at 5 mg/kg, po twice daily administered 4 hrs before viral challenge measured on day 3 of viral infection. It is filed as functional. A digest of the protocol: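 C57BL/6 mice received subcutaneous PTV, then oral gavage twice daily for 5–7 days. T-705 was given in 0.4% CMC and ribavirin in saline. Five mice per group (10 placebo) were killed on day 3 or 4, and serum was collected. ALT activity was measured by kinetic assay. Three sham-infected mice set baselines.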

For experiment [2], the system named is Punta Toro virus. Kind of experiment: Antiviral activity against Punta Toro virus Adames infected Syrian golden hamster assessed as mean day of death at 60 mg/kg, po twice daily for 6 days administered 4 hrs before viral challenge. It counts as functional.
In experiment [3] the test system is Punta Toro virus. Put plainly: Antiviral activity against 500 PFU Punta Toro virus Adames infected C57BL/6 mouse assessed as survival at 100 mg/kg, po twice daily for 5 days administered 4 hrs before viral challenge. It is filed as functional, organism-based. Details: dose 100 mg/kg. The essentials:
(§1)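 PTV was inoculated subcutaneously into mice in groups of 15 (25–30 placebo). Dosing was by oral gavage twice daily for 5–7 days, with T-705 suspended in 0.4% CMC and ribavirin in saline. Remaining animals were observed 21–28 days for survival and day of death. Test doses had first been checked for tolerance in uninfected animals.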

Experiment [4] concerns Punta Toro virus. Kind of experiment: Antiviral activity against 500 PFU Punta Toro virus Adames infected C57BL/6 mouse assessed as survival at 25 mg/kg, po twice daily for 5 days administered 4 hrs before viral challenge. It is filed as functional, organism-based. Details: dose 25 mg/kg. The essentials:
as §1

For experiment [5], the system named is Punta Toro virus. Put plainly: Antiviral activity against 500 PFU Punta Toro virus Adames infected C57BL/6 mouse assessed as mean viral titer per 0.1 mL of serum at 5 mg/kg, po twice daily administered 4 hrs before viral challenge measured on day 3 of viral infection. It counts as functional. A digest of the protocol:
(§2)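 Mice were infected subcutaneously with PTV and dosed by oral gavage twice daily; 5 per group (10 placebo) were killed on day 3 or 4. Liver homogenate or serum was serially diluted onto triplicate LLC-MK2 monolayers, and CPE was read 6–8 days later. 50% endpoints gave log10 CCID50 per 0.1 g liver or 0.1 ml serum. Detection range was 2.8–9.5; undetectable samples were assigned <2.8.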

Experiment [6] relates to Punta Toro virus. Put plainly: Antiviral activity against 500 PFU Punta Toro virus Adames infected C57BL/6 mouse assessed as mean day of death at 25 mg/kg, po twice daily for 5 days administered 4 hrs before viral challenge. It is filed as functional. The essentials:
(§3)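 Groups of 15 mice (25–30 placebo) were inoculated subcutaneously with PTV. Drug in 0.4% carboxymethylcellulose was given by oral gavage twice daily.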

In experiment [7] the test system is Punta Toro virus. Kind of experiment: Antiviral activity against 500 PFU Punta Toro virus Adames infected C57BL/6 mouse assessed as mean day of death at 75 mg/kg, po twice daily for 5 days administered 4 hrs before viral challenge. It counts as functional. A digest of the protocol: as §3
Experiment [8] deals with Pichinde virus. Put plainly: Antiviral activity against Pichinde virus An 4763 infected Syrian golden hamster assessed as inhibition of liver damage at 20 mg/kg, po twice daily for 7 days administered 24 hrs post viral-challenge measured on day 7 of viral infection. Details: dose 20 mg/kg. It counts as functional, organism-based.
The test system of experiment [9] is Enterovirus. Put plainly: Antiviral activity against Rhinovirus. It is filed as functional, organism-based.
The subject of experiment [10] is Punta Toro virus. Kind of experiment: Antiviral activity against Punta Toro virus Adames infected Syrian golden hamster assessed as animals with detectable virus level in serum at 15 mg/kg, po twice daily administered 4 hrs before viral challenge measured on day 4 of viral infection. It counts as functional.
For experiment [11], the system named is Punta Toro virus. Put plainly: Antiviral activity against Punta Toro virus Adames infected Syrian golden hamster assessed as mean serum ALT levels at 60 mg/kg, po twice daily administered 4 hrs before viral challenge measured on day 4 of viral infection. It is filed as functional.
Experiment [12] relates to Punta Toro virus. Kind of experiment: Antiviral activity against Punta Toro virus Adames infected Syrian golden hamster assessed as inhibition of liver damage at 60 mg/kg, po twice daily administered 4 hrs before viral challenge measured on day 4 of viral infection. The arrangement: dose 60 mg/kg. It is filed as functional, organism-based.
Experiment [13] has as its system Junin virus. Kind of experiment: Antiviral activity against Junin virus Candid-1 assessed as reduction of 1 log10 unit viral titer yields after 7 to 8 days. It is filed as functional. Conditions: Mammarenavirus juninense.
The test system of experiment [14] is Pichinde virus. Put plainly: Antiviral activity against Pichinde virus An 4763 infected Syrian golden hamster assessed as mean day of death at 15 mg/kg, po twice daily for 7 days administered 4 hrs before viral-challenge. It counts as functional.
Experiment [15] deals with Pichinde virus. Kind of experiment: Antiviral activity against Pichinde virus An 4763 infected Syrian golden hamster assessed as mean viral titer per 0.1 g of liver at 60 mg/kg, po twice daily for 7 days administered 4 hrs before viral-challenge measured on day 7 of viral infection. It counts as functional.
Experiment [16] relates to Pichinde virus. Put plainly: Antiviral activity against Pichinde virus An 4763 infected Syrian golden hamster assessed as mean viral titer per 0.1 g of liver at 30 mg/kg, po twice daily for 7 days administered 4 hrs before viral-challenge measured on day 7 of viral infection. It counts as functional.
In experiment [17] the test system is Pichinde virus. Put plainly: Antiviral activity against Pichinde virus An 4763 infected Syrian golden hamster assessed as animals with detectable virus level in liver at 30 mg/kg, po twice daily for 7 days administered 4 hrs before viral-challenge measured on day 7 of viral infection. It counts as functional.
Experiment [18] relates to Pichinde virus. Kind of experiment: Antiviral activity against Pichinde virus An 4763 infected Syrian golden hamster assessed as animals with detectable virus level in liver at 15 mg/kg, po twice daily for 7 days administered 4 hrs before viral-challenge measured on day 7 of viral infection. It is filed as functional.
Experiment [19] deals with Pichinde virus. Put plainly: Antiviral activity against Pichinde virus An 4763 infected Syrian golden hamster assessed as mean viral titer per 0.1 mL of serum at 30 mg/kg, po twice daily for 7 days administered 4 hrs before viral-challenge measured on day 7 of viral infection. It counts as functional.
The subject of experiment [20] is Pichinde virus. Put plainly: Antiviral activity against Pichinde virus An 4763 infected Syrian golden hamster assessed as animals with detectable virus level in serum at 15 mg/kg, po twice daily for 7 days administered 4 hrs before viral-challenge measured on day 7 of viral infection. It counts as functional. A digest of the protocol:
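Hamsters (groups of 15, placebo 25-30) were dosed orally by gavage twice daily (drug suspended in 0.4% CMC) after bilateral intraperitoneal challenge with 65 PFU. Five per group were killed on day 7. Liver homogenate or serum was serially diluted onto triplicate B-SC-1 wells, CPE was read at 6-8 days, and the 50% endpoint was taken. Range was 2.8-9.5 log10 CCID50/0.1 g or 0.1 ml, with undetectable assigned <2.8.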

The subject of experiment [21] is Punta Toro virus. Kind of experiment: Antiviral activity against 500 PFU Punta Toro virus Adames infected C57BL/6 mouse assessed as mean viral titer per 0.1 mL of serum at 25 mg/kg, po twice daily administered 4 hrs before viral challenge measured on day 4 of viral infection. It counts as functional. The essentials: as §2
Experiment [22] relates to Punta Toro virus. Kind of experiment: Antiviral activity against 5000 PFU Punta Toro virus Adames infected C57BL/6 mouse assessed as survival at 30 mg/kg, po twice daily for 5 days 24 hrs post viral challenge. It is filed as functional. The essentials:
as §1

Experiment [23] has as its system Pichinde virus. Kind of experiment: Antiviral activity against Pichinde virus An 4763 infected Syrian golden hamster assessed as survival at 20 mg/kg, po twice daily for 7 days administered 72 hrs post viral-challenge. It counts as functional.
In experiment [24] the test system is Pichinde virus. Put plainly: Antiviral activity against Pichinde virus An 4763 infected Syrian golden hamster assessed as inhibition of liver damage at 50 mg/kg, po twice daily for 7 days administered 72 hrs post viral-challenge measured on day 7 of viral infection. It counts as functional, organism-based. The arrangement: dose 50 mg/kg.
The test system of experiment [25] is Pichinde virus. Kind of experiment: Antiviral activity against Pichinde virus An 4763 infected Syrian golden hamster assessed as animals with detectable virus level in serum at 40 mg/kg, po twice daily for 7 days administered 4 hrs before viral-challenge measured on day 7 of viral infection. It counts as functional.
The subject of experiment [26] is Punta Toro virus. Put plainly: Antiviral activity against 500 PFU Punta Toro virus Adames infected C57BL/6 mouse assessed as protection against viral infection at 75 mg/kg, po twice daily for 5 to 7 days. It is filed as functional. The essentials: as §1

A word on the EC50: it is the concentration that produces a half-maximal response. High values mean weaker potency, low ones greater potency. Broadly, the EC90 is the point of the concentration-response curve where the effect stands at 90%. Consider `NC(=O)c1nc(F)cnc1O` [FAVIPIRAVIR], for which the Activity is 2461 IU/L in experiment [1]; 6 days in experiment [2]; more than 21 days in experiment [6]; more than 21 days in experiment [7]; 100% in [10]; 17 IU/L in experiment [11]. Besides, the Activity worked out at 11.1 days in experiment [14]; 100% in experiment [17]; 100% in [18]; 80% in experiment [20]; 90% in [22]. Also, the outcome in [3], in experiment [4], in [8] and in [12] was Active. Besides, the log10CCID50 in experiment [5] is 7.2; in [15], less than 2.8; in [16], 6.4; in experiment [19], less than 5.2; in experiment [21], less than 3.3. The compound also came in with an EC50 in experiment [9] of 146 µM. The EC90 in experiment [13] came out at 7 µM.
As to `NC(=O)c1ncn([C@@H]2O[C@H](CO)[C@@H](O)[C@H]2O)n1` [RIBAVIRIN], in experiment [23], the Efficacy came to 60%. The outcome in experiment [24] was Active. The results for the Activity in experiment [25] and in experiment [26] were 40% and 100%, respectively.
